Laboratory results: ChEMBL document CHEMBL1124309, “Toward the synthesis of isozyme-specific enzyme inhibitors. Potent inhibitors of rat methionine adenosyltransferases. Effect of one-atom elongation of the ribose-P alpha bridge in two covalent adducts of L-methionine and beta,gamma-imido-ATP” (J Med Chem, 1988)

How the values were obtained:
[1] = molecular target: T1, S-adenosylmethionine synthetase (MAT 1 and MAT 2) (Rattus norvegicus, UniProt P13444+P18298); experiment: Inhibition constant of ATP varied compound was measured on M-2 variate methionine adenosyltransferase in rat kidney
In short: (§1)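 Rat M-2 enzyme; MgATP varied at six to eight levels, (0.5-4.0)×KM, with L-[methyl-14C]methionine fixed at 60 μM; two inhibitor levels plus no-inhibitor control. 10 min, 37 °C, pH 8.2 Tris/KCl/MgCl2/DTT buffer, duplicates. Acid-stopped; product on phosphocellulose discs counted by scintillation; no-ATP blanks. Ki from slope/intercept replots of double-reciprocal plots.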

[2] = molecular target: T1, S-adenosylmethionine synthetase (MAT 1 and MAT 2); experiment: Inhibition constant of Met varied compound was measured on M-2 variant methionine adenosyltransferase in rat kidney
In short: (§2)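 L-[methyl-14C]methionine varied at six to eight levels, (0.5-4.0)×KM, with MgATP fixed at 2 mM for both M-2 and M-T; two inhibitor levels plus control. Incubations run in duplicate for 10 min at 37 °C, pH 8.2 Tris buffer with KCl, MgCl2 and DTT. Product on phosphocellulose discs counted by scintillation; no-ATP blanks. Ki from replots of double-reciprocal slopes/intercepts.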

[3] = molecular target: T1, S-adenosylmethionine synthetase (MAT 1 and MAT 2); experiment: Inhibition constant of ATP varied compound was measured on MT variant methionine adenosyltransferase in rat ascitic hepatoma cells; type: cell-based
In short: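 M-T variant; MgATP varied at six to eight levels, (0.5-4.0)×KM, with L-[methyl-14C]methionine fixed at 120 μM; two inhibitor levels plus uninhibited control. Duplicate 10-min incubations at 37 °C in pH 8.2 Tris/KCl/MgCl2/DTT. Stopped with HClO4-methionine; labelled product bound to phosphocellulose discs, scintillation counted; no-ATP blanks. Ki by replotting double-reciprocal slopes/intercepts.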

[4] = molecular target: T1, S-adenosylmethionine synthetase (MAT 1 and MAT 2); experiment: Inhibition constant of Met varied compound was measured on MT variant methionine adenosyltransferase in rat ascitic hepatoma cells; type: cell-based; in short: as §2
[5] = molecular target: T1, S-adenosylmethionine synthetase (MAT 1 and MAT 2); experiment: Inhibition constant of Met varied compound was measured on M-2 variant Methionine adenosyltransferase in rat kidney; in short: as §2
[6] = molecular target: T1, S-adenosylmethionine synthetase (MAT 1 and MAT 2); experiment: Inhibition constant of ATP varied compound was measured on M-2 variate Methionine adenosyltransferase in rat kidney; in short: as §1

Ki [1] [nM]	Ki [2] [nM]	Ki [3] [nM]	Ki [4] [nM]	Ki [5] [nM]	Ki [6] [nM]	Compound
440	2100	810	1500			Nc1ncnc2c1ncn2[C@@H]1O[C@H](C(CCOP(=O)(O)OP(=O)(O)NP(=O)(O)O)SCCC(N)C(=O)O)[C@@H](O)[C@H]1O (stereo partly specified)
360	3000	270	2300			Nc1ncnc2c1ncn2[C@@H]1O[C@H]([C@@H](CNP(=O)(O)OP(=O)(O)OP(=O)(O)O)SCCC(N)C(=O)O)[C@@H](O)[C@H]1O (stereo partly specified)
		210	670	650	130	Nc1ncnc2c1ncn2[C@@H]1O[C@H]([C@H](CSCCC(N)C(=O)O)OP(=O)(O)OP(=O)(O)NP(=O)(O)O)[C@@H](O)[C@H]1O (stereo partly specified)
390	2200	630	2700			Nc1ncnc2c1ncn2[C@@H]1O[C@H](CC(CSCC[C@H](N)C(=O)O)OP(=O)(O)OP(=O)(O)NP(=O)(O)O)[C@@H](O)[C@H]1O (stereo partly specified)
